# The source made the active and inactive calls. The calls are words filed in the database; no cut-off is given here. Peptide text beside a SMILES is read from it. * marks the point of attachment. Cbz = O=C(OCc1ccccc1)*
# Key:
# A549 = experiment: Growth inhibition in apoptosis-resistant human A549 after 3 days by MTT assay; format: functional; details: A549, 72 h
# In short: (§1)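 Cells grown in RPMI with 10% heat-inactivated FCS, 4 mM glutamine, gentamicin and penicillin–streptomycin. Drug exposure 3 days, growth read by MTT colorimetric assay. Nine concentrations from 0.01 to 100 μM in semilog steps, six replicates each; IC50 derived per cell line.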
# B16-F10 = experiment: Growth inhibition in mouse B16F10 after 3 days by MTT assay; format: functional; details: B16-F10, 72 h; in short: as §1
# PC-3 = experiment: Growth inhibition in apoptosis-sensitive human PC3 after 3 days by MTT assay; format: functional; details: PC-3, 72 h; in short: as §1
# T98G = experiment: Growth inhibition in apoptosis-resistant human T98G after 3 days by MTT assay; format: functional; details: 72 h; in short: as §1
# [1] = Growth inhibition in apoptosis-resistant human U373 after 3 days by MTT assay; format: functional, U-373MG ATCC; details: U373 MG, 72 h; in short: as §1
# [2] = Chemical stability of the compound in MEM cell culture medium after 7 days by HPLC analysis; format: physicochemical; details: read-out: Stability
# In short: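 Compound incubated in MEM culture medium at 37 °C for 7 days, then analysed by HPLC on RX-C8 (5 μm) column with MeOH–water 90:10 (0.1% TFA), diode-array detection. Expressed as % of incubated compound recovered.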
# Hs 683 = experiment: Growth inhibition in apoptosis-sensitive human Hs683 after 3 days by MTT assay; format: functional; details: Hs 683, 72 h; in short: as §1
# MCF7 = experiment: Growth inhibition in apoptosis-sensitive human MCF7 after 3 days by MTT assay; format: functional; details: MCF7, 72 h; in short: as §1
# SK-MEL-28 = experiment: Growth inhibition in apoptosis-resistant human SK-MEL-28 after 3 days by MTT assay; format: functional; details: SK-MEL-28, 72 h; in short: as §1
# U-373MG ATCC [3] = experiment: Inhibition of caspase-like activity of 20S proteasome in human U373 cells at 0.5 uM after 2 days by bioluminescence assay; format: cell-based
# In short: (§2)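 U373 GBM cells seeded at 5000 cells/mL and grown 48 h, then treated for two days. Cells washed in PBS and permeabilised with 0.025% digitonin. Proteasome-Glo reagent added with Suc-LLVY-Glo (chymotrypsin-like), Z-LRR-Glo (trypsin-like) or Z-nLPnLD-Glo (caspase-like) substrate. Luminescence read after 10 min in the dark and normalised to a parallel MTT viability assay; triplicates. MG-132 at 0.5 μM used as reference.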
# U-373MG ATCC [4] = experiment: Inhibition of caspase-like activity of 20S proteasome in human U373 cells at 7 uM after 2 days by bioluminescence assay; format: cell-based; in short: as §2
# U-373MG ATCC [5] = experiment: Inhibition of trypsin-like activity of 20S proteasome in human U373 cells at 7 uM after 2 days by bioluminescence assay; format: cell-based; in short: as §2
# U-373MG ATCC [6] = experiment: Inhibition of caspase-like activity of 20S proteasome in human U373 cells at 60 uM after 2 days by bioluminescence assay; format: cell-based; in short: as §2
# U-373MG ATCC [7] = experiment: Inhibition of trypsin-like activity of 20S proteasome in human U373 cells at 60 uM after 2 days by bioluminescence assay; format: cell-based; in short: as §2
# U-373MG ATCC [8] = experiment: Inhibition of chymotrypsin-like activity of 20S proteasome in human U373 at 7 uM after 2 days by bioluminescence assay; format: cell-based; in short: as §2
# U-373MG ATCC [9] = experiment: Inhibition of chymotrypsin-like activity of 20S proteasome in human U373 cells at 0.5 uM after 2 days by bioluminescence assay; format: cell-based; in short: as §2
# U-373MG ATCC [10] = experiment: Inhibition of chymotrypsin-like activity of 20S proteasome in human U373 cells at 60 uM after 2 days by bioluminescence assay; format: cell-based; in short: as §2
# U-373MG ATCC [11] = experiment: Inhibition of trypsin-like activity of 20S proteasome in human U373 cells at 0.5 uM after 2 days by bioluminescence assay; format: cell-based; in short: as §2
# [12] = target: T1, Peroxisome proliferator-activated receptor gamma (Homo sapiens) (UniProt P37231); experiment: Activation of PPARgamma activity in human U373 cells at 60 uM after 6 hrs by spectrophotometric analysis relative to control; format: cell-based; details: U-373MG ATCC
# T1 sequence (whole entry): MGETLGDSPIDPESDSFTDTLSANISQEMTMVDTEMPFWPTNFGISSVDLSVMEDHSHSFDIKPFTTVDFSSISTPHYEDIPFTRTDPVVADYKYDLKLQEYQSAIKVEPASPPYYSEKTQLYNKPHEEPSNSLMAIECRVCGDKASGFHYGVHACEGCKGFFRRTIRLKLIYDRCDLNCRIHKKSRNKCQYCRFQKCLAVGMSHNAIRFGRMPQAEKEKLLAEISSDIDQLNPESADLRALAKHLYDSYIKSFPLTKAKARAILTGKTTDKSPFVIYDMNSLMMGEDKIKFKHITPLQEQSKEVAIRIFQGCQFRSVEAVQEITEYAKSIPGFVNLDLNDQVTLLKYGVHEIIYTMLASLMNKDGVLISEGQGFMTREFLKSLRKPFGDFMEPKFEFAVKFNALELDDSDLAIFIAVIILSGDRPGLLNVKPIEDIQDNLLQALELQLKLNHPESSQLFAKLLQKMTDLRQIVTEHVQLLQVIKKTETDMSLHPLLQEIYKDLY
# In short: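 U373 glioblastoma cells were exposed for 6 h. Nuclear extracts were prepared by hypotonic buffer, NP-40 lysis and a protease-inhibitor extraction buffer. Extracts were bound overnight at 4 °C in a PPAR-γ transcription-factor plate, then probed with primary antibody and HRP anti-rabbit secondary, 1 h each at room temperature. Developer ran 45 min, read at 450 nm. Triplicates, mean ± SD versus control.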
GI50 (A549),GI50 (B16-F10),GI50 (PC-3),remaining at 168 h [2],GI50 (MCF7),GI50 (SK-MEL-28),Activity [12],Structure (SMILES),GI50 (T98G),GI50 [1],GI50 (Hs 683),inhibition (U-373MG ATCC [3]),inhibition (U-373MG ATCC [4]),inhibition (U-373MG ATCC [5]),inhibition (U-373MG ATCC [6]),inhibition (U-373MG ATCC [7]),inhibition (U-373MG ATCC [8]),inhibition (U-373MG ATCC [9]),inhibition (U-373MG ATCC [10]),inhibition (U-373MG ATCC [11])
28 µM,28 µM,30 µM,98%,25 µM,37 µM,,CC1(C)[C@@H](O)CC[C@]2(C)[C@H]3C(=O)C=C4[C@@H]5C[C@@](C)(C(=O)NCCNC(=O)c6ccc(F)cc6)CC[C@]5(C)CC[C@@]4(C)[C@]3(C)CC[C@@H]12,35 µM,29 µM,31 µM,,,,,,,,,
63 µM,31 µM,72 µM,99%,46 µM,42 µM,,COc1cccc(C(=O)NCCNC(=O)[C@@]2(C)CC[C@]3(C)CC[C@]4(C)C(=CC(=O)[C@@H]5[C@@]6(C)CC[C@H](O)C(C)(C)[C@@H]6CC[C@]54C)[C@@H]3C2)c1,77 µM,75 µM,58 µM,,,,,,,,,
37 µM,31 µM,47 µM,99%,30 µM,38 µM,,CSc1ccc(C(=O)NCCNC(=O)[C@@]2(C)CC[C@]3(C)CC[C@]4(C)C(=CC(=O)[C@@H]5[C@@]6(C)CC[C@H](O)C(C)(C)[C@@H]6CC[C@]54C)[C@@H]3C2)cc1,54 µM,37 µM,36 µM,,,,,,,,,
29 µM,31 µM,32 µM,96%,28 µM,49 µM,,CC1(C)[C@@H](O)CC[C@]2(C)[C@H]3C(=O)C=C4[C@@H]5C[C@@](C)(C(=O)NCCNC(=O)Nc6ccccc6)CC[C@]5(C)CC[C@@]4(C)[C@]3(C)CC[C@@H]12,30 µM,30 µM,28 µM,,,,,,,,,

# Continued, compound first:
Structure (SMILES),GI50 (A549),GI50 (B16-F10),GI50 (PC-3),remaining at 168 h [2],GI50 (MCF7),GI50 (SK-MEL-28),Activity [12],GI50 (T98G),GI50 [1],GI50 (Hs 683),inhibition (U-373MG ATCC [3]),inhibition (U-373MG ATCC [4]),inhibition (U-373MG ATCC [5]),inhibition (U-373MG ATCC [6]),inhibition (U-373MG ATCC [7]),inhibition (U-373MG ATCC [8]),inhibition (U-373MG ATCC [9]),inhibition (U-373MG ATCC [10]),inhibition (U-373MG ATCC [11])
CC(C)(C)OC(=O)NCCNC(=O)[C@@]1(C)CC[C@]2(C)CC[C@]3(C)C(=CC(=O)[C@@H]4[C@@]5(C)CC[C@H](O)C(C)(C)[C@@H]5CC[C@]43C)[C@@H]2C1,43 µM,48 µM,41 µM,93%,37 µM,60 µM,,73 µM,57 µM,63 µM,,,,,,,,,
CC(C)C[C@@H](C=O)NC(=O)[C@H](CC(C)C)NC(=O)[C@H](CC(C)C)NC(=O)OCc1ccccc1 (Cbz-Leu-Leu-Leu-aldehyde),,,,,,,,,,,Active,Active,Active,Active,Active,Active,Active,Active,Active
CC1(C)[C@@H](O)CC[C@]2(C)[C@H]3C(=O)C=C4[C@@H]5C[C@@](C)(C(=O)NCCNC(=O)c6ccc(C#N)cc6)CC[C@]5(C)CC[C@@]4(C)[C@]3(C)CC[C@@H]12,68 µM,31 µM,72 µM,92%,27 µM,35 µM,,77 µM,76 µM,67 µM,,,,,,,,,
CC1(C)[C@@H](O)CC[C@]2(C)[C@H]3C(=O)C=C4[C@@H]5C[C@@](C)(C(=O)NCCNC(=O)c6ccc(C(F)(F)F)cc6)CC[C@]5(C)CC[C@@]4(C)[C@]3(C)CC[C@@H]12,47 µM,36 µM,53 µM,95%,28 µM,49 µM,,62 µM,55 µM,38 µM,,,,,,,,,
COc1ccc(CCNC(=O)[C@@]2(C)CC[C@]3(C)CC[C@]4(C)C(=CC(=O)[C@@H]5[C@@]6(C)CC[C@H](O)C(C)(C)[C@@H]6CC[C@]54C)[C@@H]3C2)cc1,37 µM,31 µM,34 µM,91%,36 µM,> 100 µM,,68 µM,49 µM,61 µM,,,,,,,,,
CSCCCNC(=S)NCCNC(=O)[C@@]1(C)CC[C@]2(C)CC[C@]3(C)C(=CC(=O)[C@@H]4[C@@]5(C)CC[C@H](O)C(C)(C)[C@@H]5CC[C@]43C)[C@@H]2C1,38 µM,33 µM,39 µM,93%,30 µM,33 µM,,35 µM,35 µM,36 µM,,,,,,,,,
CC1(C)[C@@H](O)CC[C@]2(C)[C@H]3C(=O)C=C4[C@@H]5C[C@@](C)(C(=O)NCCN)CC[C@]5(C)CC[C@@]4(C)[C@]3(C)CC[C@@H]12,31 µM,30 µM,31 µM,90%,59 µM,> 100 µM,Active,> 100 µM,32 µM,58 µM,Active,Active,Active,Active,Active,Active,Active,Active,Active
CC1(C)[C@@H](O)CC[C@]2(C)[C@H]3C(=O)C=C4[C@@H]5C[C@@](C)(C(=O)NCCc6ccc(F)cc6)CC[C@]5(C)CC[C@@]4(C)[C@]3(C)CC[C@@H]12,33 µM,32 µM,33 µM,95%,31 µM,82 µM,,46 µM,42 µM,56 µM,,,,,,,,,
CCOC(=O)CCNC(=O)NCCNC(=O)[C@@]1(C)CC[C@]2(C)CC[C@]3(C)C(=CC(=O)[C@@H]4[C@@]5(C)CC[C@H](O)C(C)(C)[C@@H]5CC[C@]43C)[C@@H]2C1,29 µM,41 µM,46 µM,99%,42 µM,65 µM,,71 µM,42 µM,42 µM,,,,,,,,,

# — ChEMBL document CHEMBL1833790, “N-(2-{3-[3,5-bis(trifluoromethyl)phenyl]ureido}ethyl)-glycyrrhetinamide (6b): a novel anticancer glycyrrhetinic acid derivative that targets the proteasome and displays anti-kinase activity” (J Med Chem, 2011)
